This is a sample that favours compounds with a hit; in the whole collection about 1.9% have one here.
CHRM4 agonist: CHRM4 agonism in calcium assay. P08173. CHO-K1 hM4/Gqi5, Fluo-8 calcium fluorescence; vehicle 0%, full acetylcholine response 100%. activation, % at 3 µM. actives 0.14% (n = 360,000);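 active means activation above the run mean over all test wells plus 3 SD, cut at about 32% in these data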;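 further: peak over basal fluorescence ratio per well then scaled between controls; 0% = DMSO wells and 100% = acetylcholine at EC100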
Target sequence (P08173 whole entry, looked up): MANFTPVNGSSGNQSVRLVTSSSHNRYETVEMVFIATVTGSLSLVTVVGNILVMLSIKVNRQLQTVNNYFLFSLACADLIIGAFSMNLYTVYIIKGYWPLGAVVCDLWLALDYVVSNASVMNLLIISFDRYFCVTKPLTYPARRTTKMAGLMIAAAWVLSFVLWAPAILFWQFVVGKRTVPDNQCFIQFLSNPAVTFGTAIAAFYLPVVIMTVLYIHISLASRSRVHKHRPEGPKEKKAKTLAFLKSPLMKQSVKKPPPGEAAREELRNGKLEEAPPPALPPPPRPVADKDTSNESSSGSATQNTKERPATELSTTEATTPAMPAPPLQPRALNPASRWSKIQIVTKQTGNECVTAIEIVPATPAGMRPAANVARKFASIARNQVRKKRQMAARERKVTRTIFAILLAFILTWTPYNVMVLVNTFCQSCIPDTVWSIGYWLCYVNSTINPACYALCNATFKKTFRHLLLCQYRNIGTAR
CHRM5 PAM: positive allosteric modulators of human muscarinic M5 receptor; AID 624038; CHO-K1 hM5, Fluo-8 calcium, ACh EC20 PAM; 0% = ACh EC20, 100% = ACh EC100; actives 0.3% (n = 360,000); P08912; activation, % at 3 µM;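 active means activation above the run cutoff, the mean activation of all test compounds plus 3 SD, cut at about 18% in these data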
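System: CHO-K1 hM5 cells. Reagent: acetylcholine, EC20 level. Compound dosing: single dose, 3 µM nominal final test concentration. Timing: Post-acetylcholine fluorescence recording 140 s. Detection: Fluo-8 calcium fluorescence. Read-out: % activation, ACh-normalized. Benchmarks: ACh EC20 and EC100 wells. Repeats: singlicate, one well per test compound.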
M5 antag: CHRM5 antagonism in calcium assay. CHO-hM5 cells, Fluo-8 calcium fluorescence, ACh EC80. P08912. AID 624040. inhibition, % at 3 µM. actives 0.59% (n = 360,000);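 active means inhibition above a per-plate cutoff, the mean of that plate's test compounds plus 3 SD, cut at about 27% in these data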;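 further: 0% = acetylcholine EC80 with DMSO and 100% = DMSO without agonist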
CHRM5 agonist: CHRM5 agonism in calcium assay. P08912. CHO-K1 hM5 cells, Fluo-8 calcium fluorescence; 0% DMSO wells, 100% maximal acetylcholine response. activation, % at 3 µM. actives 0.19% (n = 360,000). AID 624037;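 active means activation above the run's mean over test compounds plus 3 SD, cut at about 23% in these data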;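 further: signal is peak over basal fluorescence ratio across the kinetic read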
M4 antag: antagonists of human muscarinic M4 receptor (CHRM4); CHO-hM4 cells, ACh EC80, Fluo-8 calcium fluorescence; inhibition, % at 3 µM; actives 0.73% (n = 360,000); AID 624125;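 active means inhibition above its plate's cutoff, the mean inhibition of sample wells plus 3 SD, cut at about 27% in these data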;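 further: 0% = acetylcholine EC80 with DMSO and 100% = DMSO without agonist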
M4 PAM: potentiates acetylcholine response at human M4 receptor | P08173 | CHO-K1 hM4/Gqi5, Fluo-8 calcium fluorescence, ACh EC20; 0% = ACh EC20, 100% = maximal ACh | activation, % at 3 µM | actives 0.4% (n = 360,000);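 active means activation above its plate's cutoff, the mean activation of sample wells plus 3 SD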
Active calls of the source: *.

SMILES | CHRM4 agonist | CHRM5 PAM | M5 antag | CHRM5 agonist | M4 antag | M4 PAM
CC[C@H](C)Cc1cn([C@@H](CCCN=C(NC(=O)OC(C)(C)C)NC(=O)OC(C)(C)C)C(=O)NCCCCCCCCCCC(=O)N2CCN(C(=O)OC(C)(C)C)CC2)nn1 | 1 | -5 | 6 | -11 | 36* | -14
CC1(C)Cc2c(sc3nc(N/N=C/c4ccccc4)[nH]c(=O)c23)CO1 | 2 | 25* | 24 | 9 | 1 | 9
CCOC(=O)c1c(NC(=O)C(C)N2CCN(C(=O)c3ccco3)CC2)sc2c1CCCC2 (centres undefined) | 41* | 6 | -9 | 27* | 49* | -32
CC1(C#CC[N+]2(C)CCCCC2)CCC2C(O1)c1ccccc1OC2(C)C (centres undefined) | 84* | -35 | 88* | 76* | 79* | -30
COc1ccc(CNC(=O)COC(=O)[C@H](Cc2c[nH]c3ccccc23)NC(=O)c2cccs2)cc1 | 12 | -14 | 11 | 0 | 31* | -23
COc1ccc(-c2nc(C(=O)O)cs2)cc1OC | 2 | 26* | -15 | 3 | -19 | 7
CC(C)C[C@@H](CO)N(Cc1ccccc1)S(=O)(=O)N(Cc1ccccc1)[C@@H](CO)CC(C)C | 10 | -21 | 16 | -1 | 26 | -14
CCOc1ccc(S(=O)(=O)N(C)c2ccc(OCC(=O)Nc3nc(-c4cc(OC)ccc4OC)cs3)cc2)cc1 | 0 | 0 | 10 | 3 | -7 | 30*
CC(C)(C)C1CCC(=NNC(=O)C2COc3ccccc3O2)CC1 (centres undefined) | 1 | -4 | 0 | 2 | -1 | 8
COc1ccc(S(=O)(=O)N2CCC3(CC2)OCCN3S(=O)(=O)c2ccc(C)cc2)cc1OC | 2 | -6 | 11 | 2 | -9 | 7
CCOC(=O)c1cc(-c2ccccc2)nn1CCC#N | 0 | 4 | 3 | 2 | -4 | 4
O=C(O)COCC(=O)N1CCN(C(c2ccccc2)c2ccccc2)CC1 | 16 | -31 | 40* | -16 | 41* | -50
COc1ccccc1CNC(=O)c1ccc(NC2=NC3CS(=O)(=O)CC3S2)cc1 (centres undefined) | 1 | 1 | 5 | -3 | 2 | 5
O=C(CSc1ccc(-c2ccccn2)nn1)c1ccc(F)cc1 | 4 | 28* | 32* | 4 | 7 | 12
O=C(Nc1cccc(-c2cccc(Cl)c2)c1)C1CCN(Cc2nccs2)CC1 | 11 | -4 | 3 | 0 | 1 | -6
COc1ccccc1OC(C)C(=O)Nc1nc(-c2ccc(S(=O)(=O)N3CCOCC3)cc2)cs1 (centres undefined) | 5 | -12 | 18 | -2 | 6 | -10
CC1CCN(S(=O)(=O)c2ccc(NC(=O)c3ccccc3F)cc2)CC1 | 6 | -1 | 11 | 1 | -1 | -8
Cc1cc(OCCCC(=O)Nc2cccc(-n3cnnn3)c2)ccc1Cl | 19 | -17 | 27* | 6 | 13 | -14
CC(/C=N/NC(=O)Cn1nccc1C)=C\c1ccc(C(C)C)cc1 | -1 | 1 | -3 | -3 | 30* | -6
CCN1C(=O)N/C(=C/c2cc(C)n(Cc3ccccc3)c2C)C1=O | 3 | 0 | 3 | 0 | 6 | 5
CN1CCN(CC/C=C2/c3ccccc3Sc3ccc(S(=O)(=O)N(C)C)cc32)CC1 | 7 | -9 | -2 | 0 | -3 | -6
CN(C)CCCN1C(=O)c2cccc3c(Br)ccc(c23)C1=O | 1 | 5 | 9 | 2 | 4 | -11
CCCCNC(=O)c1ccc(SCC(=O)N(CC)CC)c([N+](=O)[O-])c1 | 1 | 19* | -12 | 6 | -13 | 4
Cc1cc2nc3c(=O)n(CCc4ccccc4)c(=O)[nH]c3nc2cc1N | 9 | -7 | 6 | 32* | 0 | -2
NC(=O)c1oc2ccccc2c1NC(=O)c1ccc(F)cc1 | 7 | -12 | 8 | 1 | 39* | -18
SMILES | CHRM4 agonist | CHRM5 PAM | M5 antag | CHRM5 agonist | M4 antag | M4 PAM
CCN=C(NCC)SC1CC(=O)N(c2cccc(OC)c2)C1=O (centres undefined) | 17 | -20 | 25 | 5 | 27* | -14
N=C1C=CC(=C(c2ccc(N)cc2)c2ccc(N)cc2)C=C1 | 0 | -11 | 16 | -3 | -3 | -1
COc1ccc(N2CCN(CC(=O)NC(=O)NCc3ccco3)CC2)cc1 | 1 | 4 | -2 | -1 | 4 | 3
C1N2CN3CN1CN(C2)C3 | 1 | -6 | 7 | 0 | 6 | -7
Cc1ccccc1NC(=S)NC1(C)CCS(=O)(=O)C1 (centres undefined) | 0 | 1 | 0 | 0 | 9 | 0
Cc1ccc2oc(C(=O)NCc3ccccc3)cc(=O)c2c1 | 6 | -4 | 9 | 2 | -20 | -1
O=C1CSC(c2ccccc2F)N1c1ccccc1 (centres undefined) | 37* | -7 | -3 | -6 | -7 | 6
COc1cc(/C=C2\SC(=S)N(NC(=O)c3ccc(O)c(OC)c3)C2=O)ccc1O | 35* | -17 | 24 | 25* | 23 | -21
CC1(C)CC(=O)C2=C(C1)NCN(Cc1ccccc1)C2 | 1 | 13 | -11 | 6 | -4 | 34*
O=C1C(Cl)=C(Nc2ccc3cn[nH]c3c2)C(=O)c2ccccc21 | -2 | -16 | 28* | -9 | 39* | -15
CC(C)C1S/C(=N/N=C/c2ccco2)NC1=O (centres undefined) | 2 | -4 | 5 | 2 | 30* | 2
Oc1ccccc1Oc1ncc(Br)c(N2CCOCC2)n1 | 1 | -23 | 11 | -8 | 40* | -18
CCOC(=O)C1=C(CCc2ccccc2)NC(=O)NC1c1ccc(C#N)cc1 (centres undefined) | 3 | 3 | 2 | -2 | 2 | -1
CC(C)C[C@H]1CNC(=O)C(=O)N1C[C@@H]1CCCN1C[C@H](Cc1ccccc1)N1C[C@H](Cc2ccccc2)N(CCc2ccccc2)C(=O)C1=O | 0 | 1 | -10 | 0 | -6 | 1
CCn1nnnc1SCC(=O)Nc1ccc(OCc2ccccc2)cc1 | 2 | 34* | -12 | -4 | -7 | 27*
Cc1ccc(Cl)cc1N1CCN(Cc2cc(=O)n3ccsc3n2)CC1 | 5 | 19* | -14 | 0 | -17 | 2
CCN(CC)c1ccc(/C=C(/C#N)C(=O)NC(C)C)o1 | 10 | -1 | 14 | 6 | 7 | 5
CC(=O)c1ccc(N2CCN(C(=O)c3ccc(Cl)c(NC4=NC5CS(=O)(=O)CC5S4)c3)CC2)cc1 (centres undefined) | 16 | 21* | 29* | -1 | 17 | 48*
O=C(O)c1ccccc1-c1ccc(/C=C/c2cc(C(F)(F)F)[nH]c(=O)n2)o1 | 10 | -7 | 9 | 44* | 1 | -7
